Shown are actives, neighbours in structure and some others; about 2.9% of the full set was active somewhere.
dFosB activator: activators of delta FosB homodimer, primary screen, biochemical, fluorescence polarization, TAMRA-CDK5 oligo, single point; purified delta FosB; percent of positive-control signal above neutral wells; activation, % at 25 µM; actives 0.99% (n = 340,000); AID 493131, 2011;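 active = mean activation above about 17%, with every replicate also reaching it, limit read from the data, passing the limit was not always enough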
Target sequence (P13346 whole entry, looked up): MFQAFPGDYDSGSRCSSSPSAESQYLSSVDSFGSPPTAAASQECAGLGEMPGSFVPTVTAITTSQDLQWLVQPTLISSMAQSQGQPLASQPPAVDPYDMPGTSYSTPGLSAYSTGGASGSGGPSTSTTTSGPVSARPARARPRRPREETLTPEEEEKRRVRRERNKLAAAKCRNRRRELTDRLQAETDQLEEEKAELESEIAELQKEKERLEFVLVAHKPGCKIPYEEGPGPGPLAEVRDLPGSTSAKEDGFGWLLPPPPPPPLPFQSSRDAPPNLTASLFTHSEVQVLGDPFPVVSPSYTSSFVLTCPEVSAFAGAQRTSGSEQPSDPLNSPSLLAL
PAX8 inh HTS: inhibitors of PAX8-driven TPO luciferase reporter, primary screen, RMG-I cells, single concentration. SteadyGlo, 24 h. inhibition, % at 12.6 µM. actives 1.2% (n = 360,000);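 active = mean replicate inhibition at least 60% with every replicate also reaching 60%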;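 note: luciferase light reporting Pax8 driven TPO promoter activity; plate controls were median of neutral control wells for no effect and mitoxantrone controls for full effect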
INS-1E GSIS act: GLuc luminescence reporter in INS-1E cells, primary screen for activators of glucose-dependent secretion of insulin; INS-1E GLuc reporter insulin secretion, 2-3 h; activation, % at 16.6 µM; actives 0.61% (n = 370,000);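 active = lowest replicate activation of at least 40%, so every replicate reaches that level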;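 note: 0% = median of neutral control wells and 100% = median of IBMX positive control wells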
Env fusion inh: inhibitors of HIV-1 Env-driven cell-cell fusion, primary screen, HeLa-JRFL effector, CEM21 target cells, luciferase; actives 1.1% (n = 360,000); AID 651610, 2012; inhibition, % at 12.3 µM;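 active = mean replicate inhibition score of at least 50 and every replicate individually at or above 50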;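 note: 0% = plate neutral controls and 100% = maraviroc near 300 nM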
Cneo AK release: Cryptococcus neoformans cell lysis inducers, primary screen, AK release luminescence, single concentration | actives 0.2% (n = 360,000) | lysis activity, % at 15 µM | C. neoformans lysis, adenylate kinase release luminescence, 4 h; normalised: neutral wells 0, clomiphene wells 100;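 active = mean lysis activity across replicates of at least 80%, whatever share of replicates individually reach that level; inactive = mean lysis activity below 80%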
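Assay system: C. neoformans cells. Amount: yeast cell density of 5 × 10^6 cells/mL. Technique: AK luminescence. Buffer or medium: YPD. Times: static 4 h at 37 °C with compound, 1 h detection. Dosing: single-point compound dose. Read-out: lysis from increased AK signal.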
CDK5 p35 inh: inhibitors of human CDK5/p35 kinase, primary screen, biochemical, single concentration; Recombinant CDK5/p35, ADP-Glo luminescence, 60 min; inhibition, % at 10 µM; actives 0.01% (n = 330,000);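 active = highest replicate inhibition of at least 50% and at least 75% of replicates reaching 50%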;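 note: plate controls were DMSO neutral control for no effect and GW8510 at 10 µM for full effect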
* marks the source's active call; other numbers are inactive results; x = no result shown; ! = not active in a repeat; [ ] = remark or other dose.

SMILES	dFosB activator	PAX8 inh HTS	INS-1E GSIS act	Env fusion inh	Cneo AK release	CDK5 p35 inh
COCCNC(=O)C[C@@H]1C=C[C@@H](NS(=O)(=O)c2ccc(C)cc2)[C@H](CO)O1	x	3	25	-24[16.7 µM]	-2	x
COc1cc(/C=C2/NC(=O)N(CC(=O)Nc3ccc(C)cc3)C2=O)ccc1Oc1ccc([N+](=O)[O-])cn1	18*	10	8	23	x	-1
Cc1cc2[nH]c3c4ccccc4nc(C)c3c2cc1C	-138	86*	271*	-180	-1	1
COc1cc2c(c(OC)c1OC)-c1ccc(SC)c(=O)cc1C(NC=O)CC2 (stereo not given)	-1	100*	-20	-170	x	1
COc1ccccc1OCCn1cc(C(=O)c2ccco2)c2ccccc21	-13	2	-9	-5	0	-2
CCCCCn1c(N(C)Cc2ccccc2)nc2c1c(=O)[nH]c(=O)n2C	-2	24	40*	9	0	-2
O=C(NC(Nc1nc2ccc([N+](=O)[O-])cc2s1)(C(F)(F)F)C(F)(F)F)c1cccnc1	-6	93*	-65	123*	x	0
COC(=O)[C@H](CC(C)C)N(Cc1ccccc1)S(=O)(=O)N(Cc1ccc(OC)cc1)[C@@H](CC(C)C)C(=O)OC	-9	17	-14	75*	2	-1
COc1cccc(S(=O)(=O)N[C@H]2CC[C@@H](CCN)O[C@@H]2CO)c1	x	9	-3	68*[16.7 µM]	2	x
Nc1nc2c(ncn2[C@@H]2O[C@H](C(=O)NCC(c3ccccc3)c3ccccc3)[C@@H](O)[C@H]2O)c(=O)[nH]1	x	-14	x	75*	x	x
CN(c1ccccc1)c1ccc(/C=C/[N+](=O)[O-])cc1	-13	-4	-31	-214	x	-1
CN(C)C(=O)C[C@H]1CC[C@H](NS(=O)(=O)c2ccccc2)[C@H](CO)O1	x	-3	-1	35[16.7 µM]	-5	x
C[C@@H]1CCCCO[C@@H](CN(C)C(=O)Nc2ccc(F)cc2)[C@@H](C)CN([C@H](C)CO)C(=O)c2cc(NC(=O)CCCN(C)C)ccc2O1	x	-20	13	9[16.7 µM]	-1	x
C=C1CCc2c([nH]c3ccc(OCC(C)C)cc23)C1=O	-11	111*	-1	1	-2	1
COc1ccc(Nc2c3ccccc3nc3ccccc23)cc1	60*	17	25	1	1	-3
C[C@H]1CN([C@@H](C)CO)C(=O)Cc2cc(NC(=O)CCN3CCOCC3)ccc2O[C@H]1CN(C)CC1CCCCC1	x	x	5	23[16.7 µM]	-6	x
COc1ccc(CCNC(=O)CSc2nc(N)c(C#N)c(-c3cccs3)c2C#N)cc1OC	15	x	-10	119*	7	1
CCOC(=O)[C@]12CCCC=C1N(Cc1cccc3ccccc13)C(=O)[C@H](CC(=O)N1CCOCC1)C2	x	-6	-16	-64	x	x
CC(=O)N(C)C[C@H]1Oc2c(cccc2N(C)C)C(=O)N(C)C[C@@H]1C	x	x	2	x	x	x
COc1ccccc1NC(=O)Nc1nc(C(N)Cc2ccc(Cl)cc2)cs1 (stereo not given)	x	-14	6	64*	0	x
CCOC(=O)N1CCN(C(=O)/C(=C/c2cccc3ccccc23)NC(=O)c2ccc(OC)c(OC)c2)CC1	-9	72*	-11	9	-2	1
CCC(C)Sc1cc(-c2nc3ccccn3c2NC2CCCCC2)ccc1OC (stereo not given)	-11	34	-18	59*!	-1	0
O=C(Nc1cccc(Cl)c1)N1C[C@H]2[C@@H](c3ccccc31)[C@H](CO)N2Cc1cccnc1	x	6	-5	x	-3	x
COc1cc2nc(C3CCC3)nc(N3CCN(c4ccccn4)CC3)c2cc1OC	5	x	x	x	-3	0
N#CC1=C(N)Oc2nc(-c3ccccc3)[nH]c2C1c1cccnc1 (stereo not given)	-6	x	48*	x	-3	-1
SMILES	dFosB activator	PAX8 inh HTS	INS-1E GSIS act	Env fusion inh	Cneo AK release	CDK5 p35 inh
CC(C)NC(=O)N1CC(=O)N2[C@H](C1)[C@@H](c1ccc(C#CCN(C)C)cc1)[C@@H]2CO	x	-18	6	x	x	x
C[C@@H]1CCCCO[C@H](CN(C)Cc2ccc(C(=O)O)cc2)[C@@H](C)CN([C@H](C)CO)C(=O)c2cc(NC(=O)NC3CCCCC3)ccc2O1	x	-14	2	20[16.7 µM]	4	x
CCOC(=O)[C@]12CCC=C1N(Cc1ccccc1)C(=O)[C@H](CC(=O)NCC13CC4CC(CC(C4)C1)C3)C2	x	11	-23	64*	x	x
C=CCNC(=S)Nc1ccc2cn[nH]c2c1	-2	31	40*	10	x	11
COc1ccc(S(=O)(=O)Nc2ccc3c(c2)C(=O)N([C@@H](C)CO)C[C@H](C)[C@@H](CN(C)S(=O)(=O)c2ccc(Cl)cc2)OCCCC[C@H](C)O3)cc1	x	65*	-28	17[16.7 µM]	-11	x
CCCC#Cc1ccc([C@H]2[C@H](C#N)N(S(=O)(=O)c3cccc(F)c3)[C@H]2CO)cc1	x	55	-18	-28[16.7 µM]	1	x
COc1ccc(NC(=O)Nc2cccc3c2O[C@H](CN(C)S(=O)(=O)c2ccc(OC)cc2)[C@H](C)CN([C@@H](C)CO)C3=O)cc1	x	-15	-5	-4[16.7 µM]	-3	x
COc1ccc(S(=O)(=O)Nc2ccc3c(c2)C(=O)N([C@H](C)CO)C[C@H](C)[C@@H](CN(C)Cc2ccc(Cl)c(Cl)c2)OCCCC[C@H](C)O3)cc1	x	47	-23	39[16.7 µM]	0	x
C[C@H](CO)N1C[C@H](C)[C@@H](CN(C)C(=O)Nc2ccc3c(c2)OCO3)Oc2ccc(NC(=O)Nc3ccc4c(c3)OCO4)cc2CC1=O	x	2	0	x	x	x
COc1ccc(NC(=O)N(C)C[C@@H]2Oc3ccc(NS(=O)(=O)c4cccs4)cc3C(=O)N([C@H](C)CO)C[C@@H]2C)cc1	x	x	-9	x	2	x
COc1ccc(S(=O)(=O)Nc2ccc3c(c2)C(=O)N([C@@H](C)CO)C[C@@H](C)[C@@H](CN(C)S(=O)(=O)c2ccc(Cl)cc2)OCCCC[C@H](C)O3)cc1	x	-29	-3	-2[16.7 µM]	-14	x
Nc1nc(Cl)nc(N(c2ccccc2)c2ccccc2)n1	1	8	12	11	x	1
C[C@@H]1CCCCO[C@@H](CN(C)Cc2ccc(C(F)(F)F)cc2)[C@H](C)CN([C@@H](C)CO)C(=O)c2cc(NC(=O)Nc3ccc4c(c3)OCO4)ccc2O1	x	72*	16	55*[16.7 µM]	-1	x
O=C(CSc1nc(-c2ccco2)cc(C(F)(F)F)n1)Nc1ccccc1C(F)(F)F	12	x	x	74*	7	-1
